Bioassay records deposited in PubChem by Broad Institute.
T cruzi growth-1 = inhibitors of T. cruzi proliferation; inhibition, % at 8.34 µM; T. cruzi beta-gal in NIH3T3, GalScreen luminescence, 90 h; actives 5.9% (n = 77,000);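 active = mean inhibition above about 93%, with at least 55% of replicates each passing it, limit read from the data, passing the limit was not always enough; inconclusive = only one of those two conditions holds; inactive = neither condition holds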
IDH1 R132H inh = IDH1 R132H (human) inhibition | O75874 | IDH1 R132H reductase, diaphorase/resazurin fluorescence, 60 min | inhibition, % at 10 µM | actives 0.18% (n = 70,000); in the data active = inhibition above about 34%; inconclusive = no clear call, values can overlap the other calls; inactive = below about 11%
KDM4C inh = blocks human GASC-1 (KDM4C) demethylase activity | Q9H3R0 | GST-KDM4C 2-372, H3K9me3 peptide, LANCE TR-FRET | inhibition, % at 12.5 µM | actives 0.15% (n = 96,000);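 active = mean replicate inhibition above about 25%, with at least 55% of replicates also reaching it, limit read from the data, passing the limit was not always enough; inconclusive = only one of those two conditions met; inactive = neither condition met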
Target sequence (Q9H3R0 2-372 limits assumed): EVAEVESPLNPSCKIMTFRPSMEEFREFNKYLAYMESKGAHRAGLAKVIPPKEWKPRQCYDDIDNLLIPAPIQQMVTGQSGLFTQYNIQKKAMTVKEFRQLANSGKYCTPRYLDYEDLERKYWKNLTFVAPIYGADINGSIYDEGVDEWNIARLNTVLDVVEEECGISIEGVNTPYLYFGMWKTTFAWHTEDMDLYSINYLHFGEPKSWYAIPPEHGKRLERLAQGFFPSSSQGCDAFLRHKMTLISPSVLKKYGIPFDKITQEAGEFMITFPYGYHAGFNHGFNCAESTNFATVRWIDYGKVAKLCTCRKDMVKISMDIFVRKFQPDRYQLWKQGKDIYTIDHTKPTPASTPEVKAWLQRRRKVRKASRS
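Assay system: GST-GASC-1 enzyme fragment 2-372 | Amount: 10 nM enzyme | Medium: HEPES buffer, pH 7.5, plus ascorbate | Reagent: H3K9me3 peptide substrate, Fe(II), 2-oxoglutarate | Doses: Single-point compound screen | Incubation: 30 min demethylation and 1 h detection at room temperature | Measured by: LANCE TR-FRET, excitation 340 nm, emissions 618 and 671 nm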
T cruzi growth-2 = Trypanosoma cruzi proliferation inhibition. inhibition, % at 8.35 µM. AID 651739. shares compounds with T cruzi growth-1. T. cruzi beta-gal in NIH3T3, GalScreen luminescence, 90 h. actives 72% (n = 5,600);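 active = mean replicate inhibition above about 95% and at least 55% of replicates individually reaching it, limit read from the data; inconclusive = only one of the two criteria is met; inactive = neither criterion is met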
T cruzi growth-3 = Trypanosoma cruzi proliferation inhibition. shares compounds with T cruzi growth-1. T. cruzi beta-gal in NIH3T3, GalScreen luminescence, 90 h. inhibition, % at 2.09 µM. actives 21% (n = 5,600). AID 651740;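 active = mean inhibition above about 95%, with at least 55% of replicates also reaching it, limit read from the data; inconclusive = meets just one of the two conditions; inactive = meets neither condition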
3T3 cytotox = cytotoxicity in mouse NIH/3T3 fibroblasts; shares compounds with T cruzi growth-1; NIH/3T3 viability, CellTiter-Glo ATP luminescence, 90 h; cytotoxicity (signal decrease), % at 8.35 µM; actives 14% (n = 5,600); AID 651742;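 active = mean signal decrease across replicates above about 35% based on untreated-well scatter, with enough replicates individually passing, limit read from the data; inconclusive = no rule stated though some were filed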
3T3 cytotox 2 = kills mouse NIH/3T3 fibroblasts; shares compounds with T cruzi growth-1; NIH/3T3 viability, CellTiter-Glo ATP luminescence, 90 h; inhibition, % at 24.9 µM; actives 56% (n = 5,600); AID 651744;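 active = mean loss of cell viability signal at or above a set limit, and enough replicates individually reaching it; inconclusive = meets only the mean limit or only the replicate share; inactive = meets neither condition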
Large screens that a line does not name were inactive (follow-up assays come after a bar, where shown); ! = a repeat was not active. The sample as a whole holds a higher share of hits than the screen did.

C[C@@H]1CN([C@@H](C)CO)S(=O)(=O)c2ccc(-c3ccc(C(=O)N(C)C)cc3)cc2O[C@@H]1CN(C)Cc1ccc2c(c1)OCO2	T cruzi growth-1 inconclusive | T cruzi growth-2 inactive | T cruzi growth-3 inactive | 3T3 cytotox inactive | 3T3 cytotox 2 92
C[C@@H]1CN([C@H](C)CO)C(=O)c2cc(/C=C/c3ccccc3)cnc2O[C@H]1CN(C)Cc1ccccc1	T cruzi growth-1 114 | T cruzi growth-2 113 | T cruzi growth-3 98 | 3T3 cytotox inactive | 3T3 cytotox 2 105
Cc1nc(SCC(=O)Nc2ccccc2[N+](=O)[O-])c2c(C)c(C)sc2n1	none (no result: T cruzi growth-1, KDM4C inh)
C[C@@H]1CCCCO[C@@H](CN(C)S(=O)(=O)c2ccccc2)[C@@H](C)CN([C@@H](C)CO)C(=O)c2cc(NC(=O)Nc3ccc(C(F)(F)F)cc3)ccc2O1	T cruzi growth-1 105 (no result: IDH1 R132H inh) | T cruzi growth-2 103 | T cruzi growth-3 106 | 3T3 cytotox 37 | 3T3 cytotox 2 63
CCN(CC)CCNc1ncnc(N)c1[N+](=O)[O-]	none (no result: T cruzi growth-1, KDM4C inh)
COc1ccc(S(=O)(=O)Nc2ccc3c(c2)C(=O)N([C@H](C)CO)C[C@H](C)[C@@H](CN(C)S(=O)(=O)c2cccs2)OCCCC[C@@H](C)O3)cc1	none
COc1ccc([C@@H]2Oc3c(OC)cc(CCCO)cc3[C@H]2CO)cc1OC	none (no result: T cruzi growth-1, KDM4C inh)
COc1ccc(NC(=O)Nc2ccc3c(c2)C(=O)N([C@@H](C)CO)C[C@@H](C)[C@H](CN(C)S(=O)(=O)c2ccc(OC)cc2)OCCCC[C@@H](C)O3)cc1	none
COc1cc(OC)cc(-c2nnc(SCC(=O)Nc3ccc(I)cc3)o2)c1	none (no result: T cruzi growth-1, KDM4C inh)
CC(C)C#Cc1ccc([C@@H]2[C@@H](CO)N3CCCCN(C(=O)Nc4ccccc4)C[C@@H]23)cc1	T cruzi growth-1 106 (no result: IDH1 R132H inh) | T cruzi growth-2 112 | T cruzi growth-3 inactive | 3T3 cytotox inactive | 3T3 cytotox 2 105
Cc1ccc(S(=O)(=O)N(C)C[C@@H]2OCCCC[C@H](C)Oc3ccc(NC(=O)c4ccccc4)cc3C(=O)N([C@@H](C)CO)C[C@H]2C)cc1	none (no result: IDH1 R132H inh)
C[C@@H]1CN([C@@H](C)CO)S(=O)(=O)c2ccc(C3=CCCCC3)cc2O[C@@H]1CN(C)Cc1cncnc1	none (no result: IDH1 R132H inh)
Cc1cccc(OCC(=O)Nc2ccc(Cl)c(-c3nc4ccccc4o3)c2)c1	none (no result: T cruzi growth-1, KDM4C inh)
CNC[C@@H]1OCCCC[C@H](C)Oc2ccc(NC(=O)CCC(F)(F)F)cc2C(=O)N([C@@H](C)CO)C[C@@H]1C	T cruzi growth-1 98 | T cruzi growth-2 inconclusive | T cruzi growth-3 inactive | 3T3 cytotox inactive | 3T3 cytotox 2 inactive
NC(=O)c1c(NC(=O)C2CC(=O)N(c3ccc(Cl)cc3)C2)sc2c1CCCC2 (configuration not stated)	none (no result: T cruzi growth-1, KDM4C inh)
CN1C(=O)c2cc(NC(=O)Nc3ccc(Cl)cc3)ccc2OC[C@@H]2O[C@H](CC(=O)NCCN3CCCCC3)CC[C@@H]21	T cruzi growth-1 103 (no result: IDH1 R132H inh) | T cruzi growth-2 108 | T cruzi growth-3 inactive | 3T3 cytotox inactive | 3T3 cytotox 2 inactive
CNC[C@H]1OCCCC[C@H](C)Oc2ccc(NC(=O)CCCN(C)C)cc2C(=O)N([C@H](C)CO)C[C@@H]1C	T cruzi growth-1 100! | T cruzi growth-2 inactive | T cruzi growth-3 inactive | 3T3 cytotox inactive | 3T3 cytotox 2 inactive
COc1ccc(NC(=O)Nc2ccc3c(c2)C(=O)N([C@@H](C)CO)C[C@H](C)[C@H](CN(C)C(=O)NC2CCCCC2)OCCCC[C@H](C)O3)cc1	T cruzi growth-1 inconclusive (no result: IDH1 R132H inh) | T cruzi growth-2 109.6 | T cruzi growth-3 inactive | 3T3 cytotox inactive | 3T3 cytotox 2 inactive
Cc1ccc(S(=O)(=O)N(C)C[C@@H]2OCCCC[C@H](C)Oc3ccc(NS(=O)(=O)c4ccc(F)cc4)cc3C(=O)N([C@H](C)CO)C[C@H]2C)cc1	T cruzi growth-1 107.0 | T cruzi growth-2 107.5 | T cruzi growth-3 inactive | 3T3 cytotox inactive | 3T3 cytotox 2 55.1
O=C(CC1CCOCC1)Nc1ccc(I)cc1	none (no result: T cruzi growth-1, KDM4C inh)
CCc1nc(SCC(=O)OC)c2c3c(sc2n1)CCCC3	none (no result: T cruzi growth-1, KDM4C inh)
